In general, Ki refers to the dissociation constant of the complex between target and ligand, obtained from inhibition or displacement. A high value points to weaker binding.

The structures appear in SMILES notation.

We go through 30 compounds from ChEMBL document CHEMBL4017497, “Structure-Affinity Relationships and Structure-Kinetics Relationships of Pyrido[2,1-f]purine-2,4-dione Derivatives as Human Adenosine A3 Receptor Antagonists” (J Med Chem, 2017).

In assay [1] the target is T1, Adenosine receptor A3 (Homo sapiens) (UniProt P0DMS8).
T1 sequence (whole entry): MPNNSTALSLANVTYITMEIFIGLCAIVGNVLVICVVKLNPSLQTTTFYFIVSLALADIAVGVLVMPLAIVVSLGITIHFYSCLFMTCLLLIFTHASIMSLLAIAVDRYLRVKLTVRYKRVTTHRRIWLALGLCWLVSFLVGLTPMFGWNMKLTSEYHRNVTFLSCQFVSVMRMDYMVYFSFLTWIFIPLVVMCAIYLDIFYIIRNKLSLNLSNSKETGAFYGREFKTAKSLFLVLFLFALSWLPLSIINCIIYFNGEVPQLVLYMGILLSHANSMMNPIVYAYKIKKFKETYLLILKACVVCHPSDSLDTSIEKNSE
As to the kind of experiment: Displacement of [3H]PSB-11 from human adenosine A3 receptor expressed on CHO cell membranes assessed as kinetic rate index at IC50 measured after 240 mins by scintillation spectrometry. The method, boiled down: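 Dual-point competition association at 10 °C. […] Specific binding read at 20 min (t1) and 240 min (t2); KRI derived from these two time points. n = 2 or 3.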
A general note: Loss of bound radioactivity is the signal in a displacement assay; it reports binding, not function.

Assay [2] addresses T2, Adenosine receptor A3 (Homo sapiens, UniProt P0DMS8).
T2 sequence (P0DMS8 whole entry): T1 sequence (whole entry)
Kind of assay: (§1) Displacement of [3H]PSB-11 from human adenosine A3 receptor expressed on CHO cell membranes after 2 hrs by scintillation spectrometry.

In assay [3] the target is T1, Adenosine receptor A3 (Homo sapiens). The description is as §1.
The target is the same in assay [4]. As to the kind of experiment: Displacement of [3H]PSB-11 from human adenosine A3 receptor expressed on CHO cell membranes assessed as dissociation rate constant after 120 mins by scintillation spectrometry.
Assay [5] shares this target. Kind of assay: Displacement of [3H]PSB-11 from human adenosine A3 receptor expressed on CHO cell membranes assessed as association rate constant after 120 mins by scintillation spectrometry.
Assay [6] has as its target T2, Adenosine receptor A3. As to the kind of experiment: Antagonist activity at human adenosine A3 receptor expressed in CHO cell membranes assessed as inhibition of 2-Cl-IB-MECA-induced [35S]GTPgammaS binding preincubated with or without for 60 mins followed by addition of 2-Cl-IB-MECA and [35S]GTPgammaS measured after 30 mins. It is filed as functional. The following applies: read-out: pA2 (converted). A general note: Binding of GTPγS marks nucleotide exchange on a G protein.

The target in assay [7] is T2, Adenosine receptor A3. As to the kind of experiment: Antagonist activity at human adenosine A3 receptor expressed in CHO cell membranes assessed as inhibition of 2-Cl-IB-MECA-induced [35S]GTPgammaS binding measured after 30 mins. It is filed as functional. The following applies: read-out: pA2 (converted). The method, boiled down:
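CHOhA3 membranes (15 μg) in 50 mM Tris-HCl, 5 mM MgCl2, 1 mM EDTA, 0.05% BSA, 1 mM DTT, pH 7.4, with 1 μM GDP and 5 μg saponin. […] 2-Cl-IB-MECA 0.1 nM–10 μM with ~0.3 nM [35S]GTPγS, 30 min at 25 °C. Filtration. Schild analysis from EC50 shifts gives pA2 and slope.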

`COc1ccn2c(c1)nc1c2c(=O)n(C[Si](C)(C)C)c(=O)n1Cc1ccccc1`: in assay [1], the Activity index is 1.36. The affinity at Adenosine receptor A3 [2], expressed as Ki, was 2.7 nM. For the same compound, the inhibition entry in assay [3] is “Dose-dependent effect”.
Turning to `COc1ccn2c(c1)nc1c2c(=O)n(CC2CC2)c(=O)n1Cc1ccc(Cl)cc1`, the Activity index in assay [1] turned out to be 1.11. In addition, at Adenosine receptor A3 [2], the Ki turned out to be 1.2 nM. In assay [3], the inhibition result is “Dose-dependent effect”. The K in assay [4] turned out to be 8.2 ×10⁻⁴ /s; in assay [5] it was 3 ×10⁶ /M/s.
For `COc1ccn2c(c1)nc1c2c(=O)n(CC(C)C)c(=O)n1Cc1ccccc1`, in that order: 1.64, 1.2 nM, “Dose-dependent effect”, 2 ×10⁻⁴ /s and 7.8 ×10⁵ /M/s.
For `COc1ccn2c(c1)nc1c2c(=O)n(CC2CC2)c(=O)n1Cc1ccc(Br)cc1`, the Activity index in assay [1] is 1.19. The compound further showed a Ki at Adenosine receptor A3 [2] of 1.2 nM. Besides, in assay [3], the inhibition result is “Dose-dependent effect”.
The corresponding values for `C=CCn1c(=O)c2c(nc3cc(OC)ccn32)n(Cc2ccccc2)c1=O` are 0.72, 5.9 nM and “Dose-dependent effect”.
The corresponding values for `COc1ccn2c(c1)nc1c2c(=O)n(CCC(C)C)c(=O)n1Cc1ccccc1` are 1.39, 3.5 nM and “Dose-dependent effect”.
For `COc1ccn2c(c1)nc1c2c(=O)[nH]c(=O)n1Cc1ccccc1`, the Activity index in assay [1] is 0.38. The same compound registered a Ki on Adenosine receptor A3 [2] of 108 nM. In addition, the inhibition entry in assay [3] was “Dose-dependent effect”. Moreover, the results for the K in assay [4] and in assay [5] were 1.4 ×10⁻² /s and 5.3 ×10⁵ /M/s, respectively. Moreover, the Kb at Adenosine receptor A3 [6] is 158 nM; at Adenosine receptor A3 [7] it was 63.1 nM.
As to `CCCCCn1c(=O)c2c(nc3cc(OC)ccn32)n(Cc2ccccc2)c1=O`, the Activity index in assay [1] worked out at 1.11. The compound also registered a Ki on Adenosine receptor A3 [2] of 3.5 nM. For the same compound, in assay [3], the inhibition result is “Dose-dependent effect”. Further, the results for the K in assay [4] and in assay [5] were 6 ×10⁻⁴ /s and 1.1 ×10⁶ /M/s, respectively.
As for `COc1ccn2c(c1)nc1c2c(=O)n(CC2CC2)c(=O)n1Cc1cccc(C)c1`, the Activity index in assay [1] turned out to be 1.18. Moreover, on Adenosine receptor A3 [2], the Ki stood at 1.5 nM. The inhibition result in assay [3] is “Dose-dependent effect”.
In the case of `COCCn1c(=O)c2c(nc3cc(OC)ccn32)n(Cc2ccccc2)c1=O`, in assay [1], the Activity index amounted to 0.7. The same compound had a Ki on Adenosine receptor A3 [2] of 23 nM. Also, in assay [3], the inhibition result was “Dose-dependent effect”. The K was found to be 6.3 ×10⁻⁴ /s in assay [4] and 4.3 ×10⁵ /M/s in assay [5].
For `CCn1c(=O)c2c(nc3cc(OC)ccn32)n(Cc2ccccc2)c1=O`, the Activity index in assay [1] turned out to be 0.8. For the same compound, affinity on Adenosine receptor A3 [2] was put at a Ki of 10.7 nM. Besides, the inhibition entry in assay [3] is “Dose-dependent effect”.
For the compound `COc1ccn2c(c1)nc1c2c(=O)n(CCCO)c(=O)n1Cc1ccccc1`, the Activity index in assay [1] turned out to be 1.04. This compound also returned an inhibition constant (Ki) on Adenosine receptor A3 [2] of 81 nM. In addition, in assay [3], the inhibition result was “Dose-dependent effect”.
For `C=CCCn1c(=O)c2c(nc3cc(OC)ccn32)n(Cc2ccccc2)c1=O`, the Activity index in assay [1] is 1.23. Further, on Adenosine receptor A3 [2], the Ki is 1.4 nM. In addition, in assay [3], the inhibition result was “Dose-dependent effect”.
Take `COc1ccn2c(c1)nc1c2c(=O)n(CC2CC2)c(=O)n1Cc1ccccc1`: in assay [1], the Activity index stood at 2.68. Moreover, the affinity on Adenosine receptor A3 [2], expressed as Ki, was 1 nM. For the same compound, the inhibition result in assay [3] was “Dose-dependent effect”. Moreover, the K in assay [4] is 6 ×10⁻⁵ /s; in assay [5], 2.8 ×10⁶ /M/s.
Consider `COc1ccn2c(c1)nc1c2c(=O)n(CCC(C)(C)C)c(=O)n1Cc1ccccc1`, for which the Activity index in assay [1] came out at 0.95. This compound also had a Ki on Adenosine receptor A3 [2] of 8 nM. The inhibition entry in assay [3] was “Dose-dependent effect”.
As to `COc1ccn2c(c1)nc1c2c(=O)n(CC2CC2)c(=O)n1Cc1ccc(Cl)c(Cl)c1`, the Activity index in assay [1] worked out at 3.12. This compound came in with an inhibition constant (Ki) at Adenosine receptor A3 [2] of 5.3 nM. For the same compound, the inhibition entry in assay [3] is “Dose-dependent effect”. In addition, the K in assay [4] came to 5.3 ×10⁻⁵ /s; in assay [5] it was 1 ×10⁵ /M/s.
As to `COc1ccn2c(c1)nc1c2c(=O)n(CC2CC2)c(=O)n1CCc1ccccc1`, the Activity index in assay [1] amounted to 1.09. The compound also yielded a Ki at Adenosine receptor A3 [2] of 7.7 nM. For the same compound, in assay [3], the inhibition result was “Dose-dependent effect”.
As for `COc1ccn2c(c1)nc1c2c(=O)n(C)c(=O)n1Cc1ccccc1`, in assay [1], the Activity index stood at 0.54. On Adenosine receptor A3 [2], the Ki was found to be 20.8 nM. In addition, the inhibition result in assay [3] was “Dose-dependent effect”.
Consider `CCCCn1c(=O)c2c(nc3cc(OC)ccn32)n(Cc2ccccc2)c1=O`, for which the Activity index in assay [1] turned out to be 1.29. The compound further registered an inhibitory constant (Ki) at Adenosine receptor A3 [2] of 1.5 nM. The inhibition result in assay [3] is “Dose-dependent effect”.
`COc1ccn2c(c1)nc1c2c(=O)n(CC(C)(C)C)c(=O)n1Cc1ccccc1`: in assay [1], the Activity index is 1.73. The same compound came in with a Ki at Adenosine receptor A3 [2] of 3.5 nM. In addition, the inhibition entry in assay [3] is “Dose-dependent effect”. Further, the K in assay [4] was determined as 1.1 ×10⁻⁴ /s; in assay [5], 5.5 ×10⁵ /M/s.
The corresponding values for `CCCCCCn1c(=O)c2c(nc3cc(OC)ccn32)n(Cc2ccccc2)c1=O` are 2.18, 2.8 nM, “Dose-dependent effect”, 8.2 ×10⁻⁵ /s and 2.3 ×10⁵ /M/s.
The corresponding values for `COc1ccn2c(c1)nc1c2c(=O)n(CC2CC2)c(=O)n1Cc1cccc(Cl)c1` are 0.89, 4.9 nM, “Dose-dependent effect”, 4.7 ×10⁻⁴ /s and 8.2 ×10⁵ /M/s.
Regarding `COc1ccn2c(c1)nc1c2c(=O)n(CC2CC2)c(=O)n1Cc1ccc(C)cc1`, the inhibition entry in assay [3] is “Dose-dependent effect”.
As for `COc1ccn2c(c1)nc1c2c(=O)n(CC2CCC2)c(=O)n1Cc1ccccc1`, the Activity index in assay [1] was determined as 1.48. On Adenosine receptor A3 [2], this compound registered a Ki of 2.7 nM. For the same compound, in assay [3], the inhibition entry was “Dose-dependent effect”.
As to `COc1cccc(Cn2c(=O)n(CC3CC3)c(=O)c3c2nc2cc(OC)ccn23)c1`, the Activity index in assay [1] worked out at 2.24. Further, the affinity on Adenosine receptor A3 [2] corresponds to a Ki of 0.38 nM. In addition, the inhibition result in assay [3] was “Dose-dependent effect”. In addition, the K in assay [4] is 4.7 ×10⁻⁵ /s; in assay [5], 4.8 ×10⁵ /M/s. Also, the Kb at Adenosine receptor A3 [7] is 1.26 nM.
Consider `C#CCn1c(=O)c2c(nc3cc(OC)ccn32)n(Cc2ccccc2)c1=O`, for which, in assay [1], the Activity index was found to be 1.2. Also, the Ki on Adenosine receptor A3 [2] is 4.3 nM. In addition, the inhibition result in assay [3] is “Dose-dependent effect”.
With `CCc1ccc(Cn2c(=O)n(CC3CC3)c(=O)c3c2nc2cc(OC)ccn23)cc1`, the Activity index in assay [1] came to 0.81. Besides, affinity at Adenosine receptor A3 [2] was put at a Ki of 0.71 nM. Moreover, the inhibition entry in assay [3] was “Dose-dependent effect”.
With `COc1ccc(Cn2c(=O)n(CC3CC3)c(=O)c3c2nc2cc(OC)ccn23)cc1`, the Activity index in assay [1] came to 1.39. The compound also registered a Ki on Adenosine receptor A3 [2] of 1.4 nM. In addition, the inhibition entry in assay [3] is “Dose-dependent effect”. The values for the K in assay [4] and in assay [5] were 7.8 ×10⁻⁵ /s and 4.8 ×10⁵ /M/s, respectively.
For `CCCn1c(=O)c2c(nc3cc(OC)ccn32)n(Cc2ccccc2)c1=O`, in that order: 0.99, 3.2 nM, “Dose-dependent effect”, 3.2 ×10⁻⁴ /s and 8.5 ×10⁵ /M/s.
As to `CCCCCCCn1c(=O)c2c(nc3cc(OC)ccn32)n(Cc2ccccc2)c1=O`, the Activity index in assay [1] was 4.06. Further, at Adenosine receptor A3 [2], the inhibition constant Ki amounted to 6.8 nM. Further, the inhibition result in assay [3] was “Dose-dependent effect”. Besides, the K in assay [4] was 6.2 ×10⁻⁵ /s; in assay [5] it was 4.2 ×10⁵ /M/s.
